One data set has as its system Enterobacter cloacae. As to the kind of experiment: In vitro minimum inhibitory concentration (MIC) against Enterobacter cloacae A 9656 at 37 degrees C for 18 h. Type of data set: functional.
Data set [1] concerns Pseudomonas aeruginosa. The data set can be described thus: In vitro minimum inhibitory concentration (MIC) against Pseudomonas aeruginosa A 9843 at 37 degrees C for 18 h. Type of data set: functional. In outline:
(§1)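 Two-fold serial broth dilution in nutrient broth. Inoculum adjusted to 10^6 cfu/mL. Compounds tested from 0.0005 to 250 µg/mL.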

Data set [2] deals with Staphylococcus aureus. As to the kind of experiment: In vitro minimum inhibitory concentration (MIC) against Staphylococcus aureus Smith A 9537 at 37 degrees C for 18 hr. In kind it is functional. A digest of the protocol: as §1
For a further data set, the system named is Serratia marcescens. The data set can be described thus: In vitro minimum inhibitory concentration (MIC) against Serratia marcescens A 20019 at 37 degrees C for 18 hr. Type of data set: functional. A digest of the protocol:
as §1

The subject of a further data set is Enterococcus faecalis. As to the kind of experiment: In vitro minimum inhibitory concentration (MIC) against Enterococcus faecalis A 9808 at 37 degrees C for 18 h. Type of data set: functional. A digest of the protocol:
as §1

Data set [3] has as its system Escherichia coli. As to the kind of experiment: In vitro minimum inhibitory concentration (MIC) against Escherichia coli A 15119 at 37 degrees C for 18 h. Type of data set: functional. In outline:
as §1

The test system of the next data set is Morganella morganii. As to the kind of experiment: In vitro minimum inhibitory concentration (MIC) against Morganella morganii A 15153 at 37 degrees C for 18 h. In kind it is functional. A digest of the protocol: as §1
The subject of another data set is Enterococcus faecium. As to the kind of experiment: In vitro minimum inhibitory concentration (MIC) against Enterococcus faecium A 24885 at 37 degrees C for 18 h. In kind it is functional. In outline:
as §1

For data set [4], the system named is Klebsiella pneumoniae. The data set can be described thus: In vitro minimum inhibitory concentration (MIC) against Klebsiella pneumoniae A 9664 at 37 degrees C for 18 h. In kind it is functional. In outline: as §1
Data set [5] deals with Pseudomonas aeruginosa. The data set can be described thus: Efficacy on systematic infections against Pseudomonas aeruginosa A 9843 after oral administration in mice. Type of data set: functional. The following applies: read-out: PD50. In outline: (§2)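 Mice given compound orally after lethal systemic infection. Read-out is the oral dose protecting 50% of mice from death (PD50), reported in mg/kg.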

Data set [6] has as its system Pseudomonas aeruginosa. As to the kind of experiment: In vitro minimum inhibitory concentration (MIC) against Pseudomonas aeruginosa A 9843 at 37 degree C for 18 h. In kind it is functional. In outline: as §1
The subject of data set [7] is Staphylococcus aureus. The data set can be described thus: Efficacy on systematic infections against Staphylococcus aureus A 9537 after oral administration in mice. In kind it is functional. The following applies: read-out: PD50. A digest of the protocol: as §2
In data set [8] the test system is Klebsiella pneumoniae. As to the kind of experiment: Efficacy on systematic infections against Klebsiella pneumoniae A 9664 after oral administration in mice. As to conditions: read-out: PD50. Type of data set: functional. In outline: as §2
The subject of data set [9] is Escherichia coli. As to the kind of experiment: Efficacy on systematic infections against Escherichia coli A 15119 after oral administration in mice. The following applies: read-out: PD50. Type of data set: functional. In outline: as §2
The nature of data set [10]: Tested for aqueous solubility. The following applies: aqueous medium.
For another data set, the species on record is Canis familiaris. As to conditions: dog, in vivo, po, 25 mg/kg.

Values after ≈ are worked out from the molar mass of the structure shown.

For the compound `CN1CCN(c2nc3c(cc2F)c(=O)c(C(=O)O)cn3C(C)(C)C)CC1`, the MIC (in general, the smallest concentration in the dilution series that meets the test's criterion for growth inhibition) against Enterobacter cloacae worked out at 0.06 µg/mL (≈ 0.166 µM); with Pseudomonas aeruginosa [1], 1 µg/mL (≈ 2.76 µM); against Staphylococcus aureus [2] it was 0.06 µg/mL (≈ 0.166 µM); in the data set with Serratia marcescens, 0.25 µg/mL (≈ 0.69 µM); against Enterococcus faecalis, 2 µg/mL (≈ 5.52 µM); in the data set on Escherichia coli [3] it was 0.06 µg/mL (≈ 0.166 µM). In addition, the MIC in the data set with Morganella morganii came to 0.5 µg/mL (≈ 1.38 µM); against Enterococcus faecium it was 0.5 µg/mL (≈ 1.38 µM); in the data set on Klebsiella pneumoniae [4] it was 0.06 µg/mL (≈ 0.166 µM).
Consider `CC(C)(C)n1cc(C(=O)O)c(=O)c2cc(F)c(N3C[C@@H](CN)[C@H](F)C3)nc21.CS(=O)(=O)O`, for which the results for the ED50 with Pseudomonas aeruginosa [5] and in the data set with Staphylococcus aureus [7] were 18 mg/kg and 0.8 mg/kg, respectively. Also, the MIC against Enterobacter cloacae came out at 0.06 µg/mL; against Staphylococcus aureus [2] it was 0.004 µg/mL; with Serratia marcescens, 1 µg/mL; with Enterococcus faecalis, 0.03 µg/mL; in the data set on Pseudomonas aeruginosa [6], 0.5 µg/mL; in the data set on Escherichia coli [3] it was 0.06 µg/mL. For the same compound, the MIC in the data set with Morganella morganii amounted to 0.5 µg/mL; against Enterococcus faecium it was 0.25 µg/mL; with Klebsiella pneumoniae [4], 0.13 µg/mL.
With `CC(C)(C)n1cc(C(=O)O)c(=O)c2cc(F)c(N3CCNCC3)cc21`, the ED50 in the data set on Pseudomonas aeruginosa [5] came to 29 mg/kg; in the data set on Klebsiella pneumoniae [8], 10.3 mg/kg; with Staphylococcus aureus [7] it was 2.4 mg/kg; in the data set with Escherichia coli [9], 21.7 mg/kg. Besides, the MIC against Enterobacter cloacae stood at 0.13 µg/mL (≈ 0.374 µM); against Pseudomonas aeruginosa [1] it was 0.5 µg/mL (≈ 1.44 µM); against Staphylococcus aureus [2], 0.06 µg/mL (≈ 0.173 µM); against Serratia marcescens, 0.5 µg/mL (≈ 1.44 µM); in the data set with Enterococcus faecalis, 1 µg/mL (≈ 2.88 µM); in the data set with Escherichia coli [3], 0.06 µg/mL (≈ 0.173 µM). The minimum inhibitory concentration (MIC) was found to be 0.25 µg/mL (≈ 0.72 µM) with Morganella morganii, 4 µg/mL (≈ 11.5 µM) with Enterococcus faecium and 0.13 µg/mL (≈ 0.374 µM) in the data set on Klebsiella pneumoniae [4]. Also, in data set [10], the concentration in solution (solubility) was 130 µg/mL (≈ 374 µM).
Regarding `CC(C)(C)n1cc(C(=O)O)c(=O)c2cc(F)c(N3CCNCC3)nc21`, in the data set listed under Canis familiaris, the AUC (in general, concentration integrated over time) worked out at 50000 ng·h/mL. Further, the ED50 came to 10.9 mg/kg in the data set on Pseudomonas aeruginosa [5], 4.8 mg/kg with Klebsiella pneumoniae [8], 1.1 mg/kg in the data set with Staphylococcus aureus [7] and 4.7 mg/kg in the data set on Escherichia coli [9]. Besides, the MIC with Enterobacter cloacae turned out to be 0.06 µg/mL (≈ 0.172 µM); with Pseudomonas aeruginosa [1] it was 1 µg/mL (≈ 2.87 µM); with Staphylococcus aureus [2] it was 0.06 µg/mL (≈ 0.172 µM); against Serratia marcescens, 0.25 µg/mL (≈ 0.718 µM); with Enterococcus faecalis, 0.5 µg/mL (≈ 1.44 µM); in the data set on Escherichia coli [3] it was 0.015 µg/mL (≈ 0.0431 µM). For the same compound, the MIC in the data set with Morganella morganii came out at 0.25 µg/mL (≈ 0.718 µM); with Enterococcus faecium it was 8 µg/mL (≈ 23 µM); in the data set on Klebsiella pneumoniae [4], 0.13 µg/mL (≈ 0.373 µM). In addition, the solubility (as a rule, the dissolved amount per volume that the medium holds) in data set [10] was found to be 820 µg/mL (≈ 2350 µM).
For the compound `CC(C)(C)n1cc(C(=O)O)c(=O)c2cc(F)c(N3CCC(N)C3)nc21.CS(=O)(=O)O` (stereo not drawn), the ED50 with Pseudomonas aeruginosa [5] turned out to be 3.5 mg/kg; in the data set on Klebsiella pneumoniae [8], 2.1 mg/kg; with Staphylococcus aureus [7], 1.4 mg/kg; with Escherichia coli [9] it was 1.4 mg/kg. Also, the MIC in the data set with Enterobacter cloacae was 0.13 µg/mL; in the data set on Staphylococcus aureus [2], 0.015 µg/mL; against Serratia marcescens it was 0.25 µg/mL; in the data set with Enterococcus faecalis, 0.25 µg/mL; against Pseudomonas aeruginosa [6], 2 µg/mL; against Escherichia coli [3] it was 0.13 µg/mL. In addition, the MIC against Morganella morganii came to 1 µg/mL; in the data set with Enterococcus faecium it was 1 µg/mL; against Klebsiella pneumoniae [4], 0.25 µg/mL.
Turning to `CC(C)(C)n1cc(C(=O)O)c(=O)c2cc(F)c(N3C[C@@H]4C[C@H]3CN4)cc21`, the values for the ED50 in the data set on Pseudomonas aeruginosa [5] and in the data set with Staphylococcus aureus [7] were 23 mg/kg and 10 mg/kg, respectively. Moreover, the minimal inhibitory concentration (MIC) was 0.5 µg/mL (≈ 1.39 µM) in the data set on Enterobacter cloacae; 0.25 µg/mL (≈ 0.696 µM) against Staphylococcus aureus [2]; 2 µg/mL (≈ 5.56 µM) with Serratia marcescens; 4 µg/mL (≈ 11.1 µM) in the data set on Enterococcus faecalis; 1 µg/mL (≈ 2.78 µM) with Pseudomonas aeruginosa [6]; 2 µg/mL (≈ 5.56 µM) with Escherichia coli [3]. For the same compound, the MIC worked out at 1 µg/mL (≈ 2.78 µM) with Morganella morganii, 16 µg/mL (≈ 44.5 µM) in the data set on Enterococcus faecium and 0.5 µg/mL (≈ 1.39 µM) with Klebsiella pneumoniae [4].
With `CC(C)(C)n1cc(C(=O)O)c(=O)c2cc(F)c(N3CCC(N)C3)cc21.Cl` (stereo not drawn), the ED50 in the data set on Pseudomonas aeruginosa [5] is 19.9 mg/kg; in the data set on Klebsiella pneumoniae [8], 23 mg/kg; in the data set on Staphylococcus aureus [7], 8.2 mg/kg; in the data set with Escherichia coli [9], 5.4 mg/kg. For the same compound, the MIC stood at 0.13 µg/mL with Enterobacter cloacae; 0.03 µg/mL against Staphylococcus aureus [2]; 1 µg/mL in the data set on Serratia marcescens; 0.25 µg/mL in the data set on Enterococcus faecalis; 1 µg/mL against Pseudomonas aeruginosa [6]; 0.06 µg/mL in the data set on Escherichia coli [3]. Also, the minimal inhibitory concentration (MIC) against Morganella morganii is 0.5 µg/mL; against Enterococcus faecium, 2 µg/mL; against Klebsiella pneumoniae [4] it was 0.25 µg/mL. This compound also displayed a solubility in [10] of 70 µg/mL.
Regarding `CC(C)(C)n1cc(C(=O)O)c(=O)c2cc(F)c(N3C[C@@H](CN)[C@@H](F)C3)nc21`, the ED50 with Pseudomonas aeruginosa [5] is 18 mg/kg; in the data set on Klebsiella pneumoniae [8], 18 mg/kg; in the data set on Staphylococcus aureus [7] it was 4.5 mg/kg; in the data set with Escherichia coli [9], 18 mg/kg. The MIC with Enterobacter cloacae amounted to 0.25 µg/mL (≈ 0.657 µM); against Staphylococcus aureus [2] it was 0.015 µg/mL (≈ 0.0394 µM); with Serratia marcescens, 0.5 µg/mL (≈ 1.31 µM); with Enterococcus faecalis it was 0.13 µg/mL (≈ 0.342 µM); against Pseudomonas aeruginosa [6], 0.5 µg/mL (≈ 1.31 µM); against Escherichia coli [3] it was 0.06 µg/mL (≈ 0.158 µM). In addition, the values for the minimal inhibitory concentration (MIC) against Morganella morganii, against Enterococcus faecium and with Klebsiella pneumoniae [4] were 0.5 µg/mL (≈ 1.31 µM), 1 µg/mL (≈ 2.63 µM) and 0.25 µg/mL (≈ 0.657 µM), respectively.
With `CC(C)(C)n1cc(C(=O)O)c(=O)c2cc(F)c(N3C[C@@H]4C[C@H]3CN4)nc21`, the ED50 came out at 14 mg/kg in the data set on Pseudomonas aeruginosa [5], 10.8 mg/kg in the data set on Klebsiella pneumoniae [8], 0.5 mg/kg with Staphylococcus aureus [7] and 4 mg/kg in the data set with Escherichia coli [9]. The MIC is 0.25 µg/mL (≈ 0.694 µM) with Enterobacter cloacae; 0.13 µg/mL (≈ 0.361 µM) in the data set on Staphylococcus aureus [2]; 2 µg/mL (≈ 5.55 µM) against Serratia marcescens; 1 µg/mL (≈ 2.77 µM) with Enterococcus faecalis; 0.5 µg/mL (≈ 1.39 µM) against Pseudomonas aeruginosa [6]; 0.13 µg/mL (≈ 0.361 µM) in the data set on Escherichia coli [3]. Moreover, the MIC in the data set on Morganella morganii was 0.13 µg/mL (≈ 0.361 µM); in the data set with Enterococcus faecium, 4 µg/mL (≈ 11.1 µM); in the data set on Klebsiella pneumoniae [4], 0.13 µg/mL (≈ 0.361 µM).

These data come from ChEMBL document CHEMBL1124759, “Fluoronaphthyridines and quinolones as antibacterial agents. 2. Synthesis and structure-activity relationships of new 1-tert-butyl 7-substituted derivatives” (J Med Chem, 1990).
